# PPC-1+TRAIL kill: compounds killing PPC-1 cancer cells with TRAIL present (potentiator screen, no TRAIL-free arm) | PPC-1 cells + TRAIL, ATPLite viability luminescence | cell killing (% activity), % at 4 µM or 5 µM | actives 0.41% (n = 220,000);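 active = cell killing above 50% in the first pass at 4 µM, then a duplicate retest at 5 µM averaging 50% or more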;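 also: plate controls were cells with TRAIL plus DMSO for no effect and medium-only wells lacking cells for full effect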
# STAT3 inh: inhibitors of IL-6 induced STAT3 signaling; AID 862; inhibition, % at 5.5 µM; U3A cells, IL-6 STAT3-luciferase reporter, luminescence; host cell line lacks STAT1; actives 0.89% (n = 190,000);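 active = inhibition above the mean inhibition across all screened compounds plus 3 SD, cut at about 44% in these data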;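 also: 0% = DMSO only wells and 100% = 100 µM nifuroxazide control wells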
# TRAIL sens C8: sensitizes caspase-8 expressing cells to TRAIL. inhibition (viability loss, TRAIL sensitization), % at 10 µM. actives 1% (n = 360,000). NB7+C8 cells + TRAIL, ATPlite viability luminescence;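 active = compounds causing at least 50% loss of cell viability in the single-dose screen, relative to plate controls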
# STAT3 act-1: STAT3 signaling activation; U3A cells, IL-6 STAT3-luciferase reporter, luminescence; 100% = signal with IL-6 EC80 alone; activation (% of control), % at 5.6 µM; AID 871; actives 0.91% (n = 190,000);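 active = activation above the screen-wide mean of compound activation plus 3 SD, cut at about 130% in these data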;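 also: 0% = background luminescence of wells with medium and substrate only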
#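 Test system: human U3A cells carrying STAT3-luciferase construct; control set: IL-6-only wells as 100% reference; timing: compound pre-incubation 1 h before IL-6, then 6 h stimulation at 37 °C; also added: IL-6 stimulus at 33 ng/mL final; evaluation: % activation versus median of IL-6-stimulated wells; detection: reporter luminescence signal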
# STAT1 blocker: inhibitors of IFN-gamma induced STAT1 signaling | NIH 3T3 STAT1-luciferase reporter, luminescence | inhibition, % at 5.5 µM | actives 0.35% (n = 200,000);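 active = inhibition above a set limit, the mean inhibition across all tested compounds plus 3 SD, cut at about 34% in these data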;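 also: 0% = IFN-gamma with DMSO and 100% = IFN-gamma with 300 µM nifuroxazide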
# STAT3 act-2: confirmation of STAT3 signaling activators; shares compounds with STAT3 act-1; U3A STAT3-luciferase reporter, IL-6 potentiation, luminescence; U3A cells lack STAT1; 100 means same as IL-6 alone; potentiation (% of control), % at 5.7 µM; actives 64% (n = 1,200); AID 1267;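 active = percent activation of the STAT3 luciferase reporter above a set limit taken from the earlier primary screen, cut at about 130% in these data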;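 also: 0% = background signal of medium plus substrate and 100% = median of IL-6 with DMSO wells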
# NFkB act 2: activates NF-kappaB, counter-screen to STAT3 activators; shares compounds with STAT3 act-1; human cells, NF-kappaB reporter activation; activation (% of control), % at 5.7 µM; actives 11% (n = 1,200); in the data active = activation above about 120%;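 also: reporter induced by TNF-alpha stimulation; 100% = median of stimulated DMSO wells and 0% = no signal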
# STAT1 act: counter-screen for STAT3 activators: STAT1 activation; shares compounds with STAT3 act-1; activation (% of control), % at 5.7 µM; actives 13% (n = 1,200); NIH 3T3 STAT1-luciferase reporter, IFN-gamma, luminescence;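 active = activation above the solvent-only control well mean plus 3 SD, set per screening run, cut at about 120% in these data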;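 also: 100% = IFN-gamma with DMSO median signal so 100% means no change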
# * hit, by the source's call; / = no result shown. Sampled rows, rich in hits. Any-hit rate of the full collection: about 1.8%.
SMILES,PPC-1+TRAIL kill,STAT3 inh,TRAIL sens C8,STAT3 act-1,STAT1 blocker,STAT3 act-2,NFkB act 2,STAT1 act
CC1=C(CC(=O)c2ccccc2)C(=O)c2ccccc2C1=O,31,-33,39,138*,-19,143*,104,112
CCOc1ccc(NC(C(=O)Nc2cccc(C(C)=O)c2)c2ccccc2)cc1 (stereo not given),3,6,-27,98,3,/,/,/
O=C/C(=C\Nc1ccc(Cl)cn1)c1nc2ccccc2o1,-9,-40,-3,137*,12,112,106,97
COc1cccc(C2c3[nH]c4ccccc4c3CCN2C(=O)Cn2cncn2)c1OC (stereo not given),/,-32,-2,130,4,/,/,/
Fc1cccc2sc(Nc3nc4c(F)cccc4s3)nc12,11,-72,5,156*,-4,182*,122*,119
O=C1c2ccccc2C(=O)N1OCc1ccccc1,37,-40,10,137*,-10,114,103,105
CCc1c(C)sc(NC(=O)c2ccco2)c1C(=O)N1CCOCC1,7,-42,0,138*,-4,99,109,103
Cc1c(CC(=O)Nc2ccc(Cl)cc2)sc2ccc(Cl)cc12,9,/,1,/,/,/,/,/
C=CCn1c(COc2ccc(CC)cc2)nnc1SC/C(O)=C(\C#N)c1nc2ccccc2[nH]1,19,-72,14,160*,8,150*,102,89
O=C(O)c1[nH]c2ccccc2c1NS(=O)(=O)Cc1ccccc1,19,-57,-14,155*,-1,165*,103,94
CCc1noc(C)c1C(=O)Nc1cc(S(=O)(=O)N(CC)CC)ccc1N1CCOCC1,/,/,-9,/,/,/,/,/
CC(=O)CSc1ncnc2nc[nH]c12,9,6,12,100,2,/,/,/
O=C1Nc2ccc(Br)cc2C12NNc1ccccc1O2 (stereo not given),16,-47,20,141*,0,122,98,96
O=C(C1CCCCCC1)N1CC[C@@H](N2CCC(O)CC2)[C@H](O)C1,/,/,-19,/,/,/,/,/
O=C(Nc1ccc2c(c1)oc1ccccc12)C1CC1,11,-45,7,143*,-19,142*,131*,134*
COc1cc2c(cc1NC(=O)C(C)N1CCN(S(=O)(=O)c3ccc(C)c(C)c3)CC1)oc1ccccc12 (stereo not given),7,-3,-21,102,1,/,/,/
COC(=O)/C(=C/Nc1cccc2ccccc12)[N+](=O)[O-],-2,-77,-2,173*,11,135*,108,99
CCCCS(=O)(=O)Nc1ccc2cn[nH]c2c1,18,-47,10,143*,-2,139*,101,99
O=C(OCc1nc2ccccc2s1)c1cnccn1,21,-37,-1,136*,-17,146*,119,140*
Cc1ccc(-c2[nH]c3ccccc3c2C(C[N+](=O)[O-])c2ccco2)cc1 (stereo not given),9,-56,11,152*,19,134*,97,78
Cc1ccc(-c2nc(NCCN3CCOCC3)c3ccccc3n2)cc1,21,-81,-26,181*,2,169*,105,98
Oc1ccc(Br)cc1-c1cc(-c2ccccc2)n[nH]1,-3,-46,-16,141*,-4,125,104,101
CSc1nc(/C=C2\C=Nc3ccccc32)c(O)n1C,23,-55,7,146*,0,155*,111,103
COc1ccc(C(=O)N[C@H](C(=O)Nc2nc3ccccc3[nH]2)C(C)C)cc1,14,-20,28,125,-30,/,/,/
COc1ccc(C(=O)Nc2ccc(OCC(F)(F)C(F)F)c(C(F)(F)F)c2)cc1OC,6,12,41,96,-8,/,/,/
SMILES,PPC-1+TRAIL kill,STAT3 inh,TRAIL sens C8,STAT3 act-1,STAT1 blocker,STAT3 act-2,NFkB act 2,STAT1 act
Cc1ccc(C2(C)NC(=O)N(CC(=O)N3c4ccccc4NC(=O)CC3C)C2=O)cc1 (stereo not given),/,/,-2,/,/,/,/,/
Cc1oc(/N=C/c2ccc(Cl)cc2)c(C#N)c1C,18,-50,11,146*,-9,136*,104,113
CC(=O)c1cn(CC(=O)Nc2c(C)cccc2C)c2ccccc12,16,30,9,77,30,/,/,/
O=C(O)CCN(CC(=O)c1ccc(Cl)cc1)S(=O)(=O)c1ccc([N+](=O)[O-])cc1,/,/,-9,/,/,/,/,/
O=C(COC(=O)c1c(Cl)cccc1Cl)NCC1CCCO1 (stereo not given),/,/,14,/,/,/,/,/
O=[N+]([O-])c1ccc(S(=O)(=O)N2CCN(Cc3c[nH]c4ccccc34)CC2)cc1,7,-62,3,152*,14,155*,105,100
CC(=O)Nc1ccc(NC(=O)CCCSc2nc3ccccc3s2)cc1,21,-46,-6,140*,-1,129,104,98
Clc1cccc(-c2cccc3nccn23)c1Cl,/,/,-14,/,/,/,/,/
Cc1ccc(NCC(=O)N/N=C/c2cc3ccccc3nc2Cl)cc1,17,-90,-2,178*,9,171*,113,107
O=C(C(=O)N1CCN(c2cccc(Cl)c2)CC1)c1cn(CC(=O)N2CCOCC2)c2ccccc12,/,/,-4,/,/,/,/,/
Cc1cc(N)n2ncc(-c3ccc(F)cc3)c2n1,22,-15,7,117,-43,/,/,/
Cc1ccc(S(=O)(=O)N2CCCC2)cc1[N+](=O)[O-],24,-9,-6,105,11,/,/,/
Cn1c(-[n+]2c(-c3ccccc3)cc(-c3ccccc3)cc2-c2ccccc2)nc2c([N+](=O)[O-])cccc21,10,-53,6,151*,11,147*,104,98
CCN1CCN(C(=O)c2cc3c(-c4ccc(Cl)cc4)nn(C)c3s2)CC1,-15,-51,6,152*,12,134*,97,91
N#CCc1ccc(OCCCN2CCC(C(O)(c3ccccc3)c3ccccc3)CC2)cc1,/,/,-8,/,/,/,/,/
Nc1cccc(C2=Nc3cccc4cccc(c34)N2)c1,12,-63,6,147*,1,157*,103,105
CC(C)(C)OC(=O)N1C(=O)[C@](OC(=O)c2ccccc2)(c2ccccc2)c2cccc(F)c21,/,/,13,/,/,/,/,/
CCOC(=O)Cn1c(C)c(C#N)c2ccccc21,2,0,1,105,5,/,/,/

# From PubChem
